Screening data from PubChem BioAssay.
Hits are enriched below; roughly 1.1% of the tested compounds scored in any of these assays.
Furin inhibitor: human furin inhibitors, primary screen, biochemical, fluorescence intensity. purified furin, fluorogenic substrate cleavage. 0.061% of 220,000 active. inhibition, % at 20 µM or 30 µM. P09958; in the data active means inhibition above about 25%
hK5 inh: human KLK5 protease inhibitors, primary screen, biochemical, 1536-well; AID 873, 2007; Kallikrein-5 (Homo sapiens), Q9Y337; 0.59% of 210,000 active; inhibition, % at 5 µM; recombinant hK5, fluorogenic AMC substrate cleavage;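 active means inhibition of 40% or more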
Target sequence (Q9Y337 67-293 limits assumed): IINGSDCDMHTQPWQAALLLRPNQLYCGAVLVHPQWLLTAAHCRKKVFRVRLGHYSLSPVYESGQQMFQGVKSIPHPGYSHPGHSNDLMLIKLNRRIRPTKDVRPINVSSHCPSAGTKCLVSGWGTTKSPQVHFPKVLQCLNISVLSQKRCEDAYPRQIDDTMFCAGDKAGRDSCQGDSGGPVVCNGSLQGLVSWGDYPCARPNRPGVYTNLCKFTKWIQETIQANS
FXIa inh: human FXIa protease inhibitors, primary screen, biochemical, 1536-well | purified FXIa, Boc-Glu-Ala-Arg-AMC fluorogenic substrate | 0.14% of 220,000 active | inhibition, % at 5 µM | Coagulation factor XI (Homo sapiens), P03951;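 active means inhibition of at least 40%; inactive means inhibition below 40%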;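 further: fluorescence of freed AMC excited at 355 nm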
Biofilm kill mix: clotrimazole potentiators killing C. albicans biofilm, primary screen, 4-compound mixtures; C. albicans biofilm persisters + clotrimazole, fluorescence viability; primary screen in compound mixtures of four per well; inhibition, % at 7.6 µM; 0.02% of 120,000 active; AID 1242, 2008;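 active means inhibition above 30.3% in the primary screen of four-compound pools, then above 30% when the compound was retested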;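 further: compounds exposed to preformed 24 h biofilms for 48 h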
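Test system: C. albicans biofilms. Buffer or medium: RPMI/MOPS medium, pH 7.0. Timing: 48 h compound exposure at 37 °C. Technique: Alamar Blue fluorescence. Evaluation: percent inhibition of biofilm viability.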
thrombin 1536: human alpha-thrombin inhibitors, primary screen, counter-screen for coagulation protease inhibitor project, biochemical, 1536-well, fluorogenic AMC substrate. 0.26% of 220,000 active. inhibition, % at 5 µM. Boc-VPR-AMC fluorogenic substrate cleavage. AID 1046, 2008;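 active means inhibition at or above 40%; inactive means inhibition below 40%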
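System: Human alpha-thrombin protein | Medium: pH 7.5 Tris (50 mM) with NaCl 150 mM, Tween 20 0.05% | Times: Enzyme reaction carried out at room temperature | Detection: AMC fluorescence, 355/460 nm | Evaluation: Percent inhibition scaled between no-compound controls and no-enzyme blanks | Benchmarks: Enzyme without compound as high, wells lacking enzyme as low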
FXIIa inh 1536: human FXIIa protease inhibitors, primary screen, biochemical, 1536-well | Coagulation factor XII (Homo sapiens), P00748 | purified FXIIa, Boc-QGR-AMC fluorogenic substrate, 2 h | inhibition, % at 5 µM | 0.3% of 220,000 active; in the data active means inhibition above about 40%
Numbers stand for hits; . = inactive; / = no result shown.

SMILES	Furin inhibitor	hK5 inh	FXIa inh	Biofilm kill mix	thrombin 1536	FXIIa inh 1536
CC(Sc1nnc(-c2cc3ccccc3o2)n1-c1ccccc1)C(=O)O (centres undefined)	.	.	.	/	47	.
Cc1ccc(C2C=C(c3ccccc3)Nc3nc(N4C(=O)CCC4=O)nn32)cc1 (centres undefined)	.	.	.	.	48	.
FC(F)(F)c1ccc(C2NCCc3sccc32)cc1 (centres undefined)	.	.	.	.	.	.
CC(Sc1ccsc1[N+](=O)[O-])C(=O)NCc1ccco1 (centres undefined)	.	.	.	.	.	.
CC(CCc1ccccc1)NC(=O)c1ccc(Cl)nc1 (centres undefined)	.	.	.	/	.	.
CCc1nc2ccccc2c(C(=O)OCC(=O)NC(=O)c2cccn2C)c1C	.	.	.	.	.	.
O=C(O)CN1C(=O)/C(=C/c2ccc(N3CCCCC3)o2)SC1=S	.	45	.	.	.	72
Cc1nn(-c2ccccc2)c(N)c1C(O)(C(F)(F)F)C(F)(F)F	.	42	.	.	.	.
CCOc1ccc(N(CC(=O)Nc2ccc(C)cc2)S(=O)(=O)c2c(C)[nH]c(=O)[nH]c2=O)cc1	.	.	.	.	.	.
COc1ccccc1OCC(O)CN1C(=O)NC(C)(C)C1=O (centres undefined)	.	64	.	/	.	.
COc1ccc(C2CC(c3ccccc3)=NN2S(=O)(=O)c2ccccc2)cc1 (centres undefined)	.	.	.	.	.	.
Cn1cc(-c2nnc(-c3ccccc3)o2)c2ccccc21	.	87	.	/	.	.
COc1ccc(C(=O)CSc2nc3ncccc3[nH]2)cc1OC	.	.	.	.	.	102
COc1cc(C(=O)Nc2ccc(-c3nnc(-c4ccco4)o3)cc2)cc(OC)c1OC	30	.	.	/	.	.
COc1ccccc1NC(=O)CSc1nc2ncccc2[nH]1	.	.	.	/	.	.
CCCc1ccc(C(=O)NNc2cccc(C)c2)cc1	.	.	.	.	.	.
O=C(NCc1ccccc1)c1ccc(Cl)nc1	.	.	45	.	.	.
CC1(C)CC(=O)C=C(NNC(=O)c2cccnc2)C1	.	65	.	.	.	.
Cc1c(NC(=O)CSc2nc3ccccc3s2)c(=O)n(-c2ccccc2)n1C	.	.	.	/	.	45
O=C(/C=C/c1cccc(Br)c1)Nc1nn[nH]n1	.	.	.	.	.	.
Cc1cc[n+](-c2[nH]c(=O)sc2/C=N/NC([S-])=Nc2ccccc2)cc1	.	.	.	.	.	.
COc1ccc(-c2cc(C(=O)OCC(=O)c3cccc([N+](=O)[O-])c3)c3cc(C)ccc3n2)cc1	.	.	.	.	.	.
Cc1ccc(C2=NN(S(=O)(=O)c3ccccc3)C(c3ccccc3O)C2)cc1 (centres undefined)	.	.	.	.	.	103
O=C(CSc1nc2ccccc2s1)NC1CCCC1	.	.	.	.	.	42
COCCn1c(SCC(=O)Nc2sc(C)c(C)c2C#N)nnc1-c1ccc(OC)cc1	.	128	.	/	.	.
SMILES	Furin inhibitor	hK5 inh	FXIa inh	Biofilm kill mix	thrombin 1536	FXIIa inh 1536
N#Cc1nc(COc2ccc(Br)cc2)oc1NCCN1CCOCC1	.	45	.	/	.	.
O=C(COC(=O)CCC(=O)c1cccs1)Nc1ccccc1[N+](=O)[O-]	.	.	.	.	42	.
COc1cc(/C=N/NC(=O)c2cccc([N+](=O)[O-])c2)ccc1OCc1ccccc1	.	.	.	/	.	.
Cc1cc(F)ccc1NCc1cccnc1	.	.	.	/	.	.
COc1ccccc1NC(=O)N1CCCC1C(=O)NC1CCCCC1 (centres undefined)	.	.	.	/	54	.
COc1ccc(N(CC(=O)Nc2ccccc2SC)S(C)(=O)=O)cc1OC	.	.	.	/	.	45
NCCCCCC(=O)N/N=C/c1coc2ccccc2c1=O	.	.	.	.	.	.
Cc1ccc(N2C(=O)N(CC(=O)Nc3ccc(C)c(C)c3[N+](=O)[O-])C(=O)C2C)cc1 (centres undefined)	.	.	.	.	.	.
OCCC1CN(Cc2cnc(N3CCOCC3)s2)CCN1C1CCCC1 (centres undefined)	.	/	.	.	.	.
NC(=O)c1cc(C(=O)c2ccccc2Cl)c[nH]1	.	.	.	.	.	.
C=CCSc1nc(C)c(CC=C)c(=O)[nH]1	.	.	.	/	.	53
O=C(NCc1ccccc1Cl)c1cccc(C(F)(F)F)c1	.	41	.	.	.	.
O=C(NCc1ccco1)c1c2c(nc3ccccc13)CCC2	.	.	.	/	.	48
Cc1ccccc1NC(=O)C1(NC(=O)c2cccc(N3C(=O)CSC3c3ccccc3)c2)CCCCC1 (centres undefined)	.	80	.	/	.	.
Cc1ccc(C)c(NC(=S)NCCc2c[nH]c3ccccc23)c1	.	42	.	.	.	.
CCOc1cc(C(=O)Nc2ccc(S(=O)(=O)Nc3cc(C)on3)cc2)cc(OCC)c1OCC	.	.	.	/	.	.
Cc1nn(-c2ccccc2)c(C)c1/C=N/NC(=O)c1cc(C2CC2)[nH]n1	.	.	.	/	.	.
COC(=O)C(=C/C(C)=C/c1cccnc1)C(=O)OC	.	.	.	.	.	.
CCCC(=O)Nc1ccccc1-c1nnc(SCC)[nH]c1=O	.	.	.	.	.	.
CCOC(=O)N1CCN(c2c(NCc3ccccn3)c(=O)c2=O)CC1	.	40	.	/	.	.
O=C(O)C(c1ccccc1)C(c1ccccc1)c1ccccc1 (centres undefined)	.	.	.	.	.	.
O=C(c1ccco1)N1CCN(C2CC(=O)N(c3ccccc3)C2=O)CC1 (centres undefined)	.	.	.	/	.	.
N#Cc1ccccc1NC(=O)COC(=O)COc1ccccc1[N+](=O)[O-]	.	.	.	.	42	.
NNC(=O)CCn1c2ccccc2c2ccccc21	.	.	.	.	.	.
CCOC(=O)/C(C)=C1\NC(C)(C)Cc2ccccc21	.	.	.	.	.	65
Cc1ccccc1-c1nnc(-c2ccccc2)o1	.	.	.	/	.	.
COc1ccc(C(=O)NCCN2CCCC2)cc1OC	.	.	.	/	.	.
Cc1ccccc1C(=O)NC(C)C(c1cccs1)N1CCOCC1 (centres undefined)	.	.	.	/	.	.
Cc1ccc(S(=O)(=O)N2CCOCC2)cc1C(=O)c1nccn1C	.	.	.	.	.	.
CCC(C(=O)OCC(=O)Nc1ccc(C(N)=O)cc1)c1ccccc1 (centres undefined)	.	.	.	.	.	.
